According to publication PMC4803553 (Endocrinology and Metabolism, 2016):
Read-outs that look alike come from different tables or passages of the source.

Key:
Renal function = format: in vivo, human; conditions: follow-up after DPP-4 inhibitor treatment, mean±SD; for Follow-up eGFR: MDRD equation
Outline: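 Fasting early-morning antecubital venous blood was taken from renal allograft recipients receiving a DPP-4 inhibitor. Creatinine was measured by the Jaffe method. eGFR was calculated with the Modification of Diet in Renal Disease study equation. Values are reported as mean±SD and were compared across inhibitor groups by one-way ANOVA with Scheffe post hoc tests.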

hemoglobin A1c (HbA1c) = format: in vivo, human; conditions: mean±SD; for After treatment HbA1c: after 3 months of treatment, kidney transplant patients with diabetes; for Difference of HbA1c (ΔHbA1c): change from baseline to 3 months of treatment
Outline: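 Renal allograft recipients with diabetes, all on cyclosporine-based triple maintenance therapy, started a DPP-4 inhibitor after transplant, at full or renally adjusted reduced dose (50 mg once daily). HbA1c was measured by immunoturbidimetry on an automated analyser and reported as NGSP %. Values at baseline and after 3 months of treatment were compared by paired t test; mean±SD.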

[1] = cited from earlier work

Row | SMILES | Follow-up eGFR (Renal function) | Follow-up creatinine (Renal function) | After treatment HbA1c (hemoglobin A1c (HbA1c)) | Difference of HbA1c (ΔHbA1c) (hemoglobin A1c (HbA1c)) | Difference of HbA1c (ΔHbA1c) (hemoglobin A1c (HbA1c); listed as sitagliptin) | Eliminated in an unchanged form in the urine [1] | Eliminated in an unchanged form via the feces [1] | Renal excretion, share of elimination [1] | Difference of HbA1c (ΔHbA1c) (hemoglobin A1c (HbA1c); listed as vildagliptin)
1 | N[C@@H](CC(=O)N1CCn2c(nnc2C(F)(F)F)C1)Cc1cc(F)c(F)cc1F [Sitagliptin, sitagliptin] | 61.03±16.50 mL/min/1.73 m^2 | 1.22 ± 0.82 mg/dL | 7.18±1.21% | -0.53±0.95% | –0.53%±0.95% | 79% | – | – | –
2 | CC#CCn1c(N2CCC[C@@H](N)C2)nc2c1c(=O)n(Cc1nc(C)c3ccccc3n1)c(=O)n2C [Linagliptin, linagliptin] | 62.82±18.74 mL/min/1.73 m^2 | 1.25 ± 0.42 mg/dL | 6.79±0.63% | -1.40±1.34% | – | – | 84.7% | 5.4% | –
3 | N#C[C@@H]1CCCN1C(=O)CNC12CC3CC(CC(O)(C3)C1)C2 [Vildagliptin, vildagliptin] | 58.21±17.76 mL/min/1.73 m^2 | 1.41 ± 0.95 mg/dL | 7.08±1.81% | -0.38±1.03% | – | – | – | – | –0.38%±1.03%
